Measurements taken from ChEMBL document CHEMBL1240470, “Synthesis and evaluation of some novel dibenzo[b,d]furan carboxylic acids as potential anti-diabetic agents” (Eur J Med Chem, 2010).
Calls of active or inactive are those of the source. No cut-off for these calls is given here.

How the values were obtained:
[1] = target: T1, Tyrosine-protein phosphatase non-receptor type 2 (Homo sapiens, UniProt P17706); test: Inhibition of human recombinant TCPTP after 30 mins by spectrophotometry
T1 sequence (P17706 whole entry): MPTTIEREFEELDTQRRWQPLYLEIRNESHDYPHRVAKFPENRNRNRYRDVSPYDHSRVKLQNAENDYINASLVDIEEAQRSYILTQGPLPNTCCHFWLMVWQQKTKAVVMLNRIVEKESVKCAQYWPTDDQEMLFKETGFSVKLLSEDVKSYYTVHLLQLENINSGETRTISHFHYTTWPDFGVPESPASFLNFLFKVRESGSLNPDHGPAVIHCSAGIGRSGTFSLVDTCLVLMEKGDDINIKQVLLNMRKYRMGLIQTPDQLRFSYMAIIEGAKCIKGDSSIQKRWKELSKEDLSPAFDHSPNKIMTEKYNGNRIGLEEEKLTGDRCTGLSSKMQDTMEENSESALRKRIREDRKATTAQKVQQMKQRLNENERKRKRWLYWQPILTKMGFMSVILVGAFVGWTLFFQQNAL
In short: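 In-house human recombinant enzyme (40 ng) was preincubated with inhibitor (1% DMSO) for 10 min at 37 °C in 25 mM Hepes pH 7.0 containing 3 mM DTT, 0.15 M NaCl, 1 mM EDTA and 0.01% NP-40. Reaction was started with 2.5 mM pNPP and followed at 405 nm for 30 min at 37 °C, then quenched with NaOH. Activity came from a p-nitrophenol standard curve.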

[2] = target: Receptor-type tyrosine-protein phosphatase F (Homo sapiens, UniProt P10586)
[3] = target: T2, Tyrosine-protein phosphatase non-receptor type 1 (Homo sapiens, UniProt P18031)
T2 sequence (P18031 whole entry): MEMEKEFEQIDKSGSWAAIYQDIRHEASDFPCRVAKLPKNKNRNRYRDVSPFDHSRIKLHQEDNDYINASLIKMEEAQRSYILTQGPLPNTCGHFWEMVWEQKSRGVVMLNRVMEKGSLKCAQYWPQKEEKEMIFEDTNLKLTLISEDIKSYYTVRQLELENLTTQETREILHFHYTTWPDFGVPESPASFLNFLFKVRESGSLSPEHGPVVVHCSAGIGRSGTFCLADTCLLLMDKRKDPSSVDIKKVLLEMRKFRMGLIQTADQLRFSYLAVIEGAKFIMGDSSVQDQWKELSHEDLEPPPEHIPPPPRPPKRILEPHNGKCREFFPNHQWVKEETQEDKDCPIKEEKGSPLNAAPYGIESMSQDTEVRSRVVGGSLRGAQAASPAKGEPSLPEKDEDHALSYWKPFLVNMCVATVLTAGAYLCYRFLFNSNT

Mus musculus [4] = test: Antidiabetic activity in ob/ob mouse assessed as plasma cholesterol level at 10 mg/kg, ip measured on day 14 (RVb = 193 +/- 4 mg/dL); type: functional; conditions: route intraperitoneal
Mus musculus [5] = species: Mus musculus; conditions: 10 mg/kg
Mus musculus [6] = test: Antidiabetic activity in ob/ob mouse assessed as fasting plasma glucose at 10 mg/kg measured on day 14 (RVb = 194 +/- 17 mg/dL)
Mus musculus [7] = test: Antidiabetic activity in ob/ob mouse assessed as fasting plasma glucose at 10 mg/kg, ip measured on day 14 (RVb = 194 +/- 17 mg/dL); type: functional; conditions: route intraperitoneal
Mus musculus [8] = species: Mus musculus; conditions: Plasma, 10 mg/kg
Mus musculus [9] = test: Antidiabetic activity in ob/ob mouse assessed as whole blood glucose at 10 mg/kg, ip measured on day 10 (reference value: 138 +/- 8 mg/dL); type: functional; conditions: route intraperitoneal
Mus musculus [10] = species: Mus musculus; conditions: Blood, 10 mg/kg
Mus musculus [11] = test: Antidiabetic activity in ob/ob mouse assessed as decrease in body weight at 10 mg/kg, po measured on day 15; type: functional, organism-based; set-up: dose 10 mg/kg
Mus musculus [12] = test: Antidiabetic activity in ob/ob mouse assessed as reduction in fed-state whole blood glucose at 10 mg/kg, po measured on day 7; type: functional, organism-based; set-up: dose 10 mg/kg
Mus musculus [13] = test: Antidiabetic activity in ob/ob mouse assessed as whole blood glucose at 10 mg/kg, po measured on day 10 (reference value: 139 +/- 8 mg/dL)

Receptor-type tyrosine-protein phosphatase F, sequence (P10586 whole entry): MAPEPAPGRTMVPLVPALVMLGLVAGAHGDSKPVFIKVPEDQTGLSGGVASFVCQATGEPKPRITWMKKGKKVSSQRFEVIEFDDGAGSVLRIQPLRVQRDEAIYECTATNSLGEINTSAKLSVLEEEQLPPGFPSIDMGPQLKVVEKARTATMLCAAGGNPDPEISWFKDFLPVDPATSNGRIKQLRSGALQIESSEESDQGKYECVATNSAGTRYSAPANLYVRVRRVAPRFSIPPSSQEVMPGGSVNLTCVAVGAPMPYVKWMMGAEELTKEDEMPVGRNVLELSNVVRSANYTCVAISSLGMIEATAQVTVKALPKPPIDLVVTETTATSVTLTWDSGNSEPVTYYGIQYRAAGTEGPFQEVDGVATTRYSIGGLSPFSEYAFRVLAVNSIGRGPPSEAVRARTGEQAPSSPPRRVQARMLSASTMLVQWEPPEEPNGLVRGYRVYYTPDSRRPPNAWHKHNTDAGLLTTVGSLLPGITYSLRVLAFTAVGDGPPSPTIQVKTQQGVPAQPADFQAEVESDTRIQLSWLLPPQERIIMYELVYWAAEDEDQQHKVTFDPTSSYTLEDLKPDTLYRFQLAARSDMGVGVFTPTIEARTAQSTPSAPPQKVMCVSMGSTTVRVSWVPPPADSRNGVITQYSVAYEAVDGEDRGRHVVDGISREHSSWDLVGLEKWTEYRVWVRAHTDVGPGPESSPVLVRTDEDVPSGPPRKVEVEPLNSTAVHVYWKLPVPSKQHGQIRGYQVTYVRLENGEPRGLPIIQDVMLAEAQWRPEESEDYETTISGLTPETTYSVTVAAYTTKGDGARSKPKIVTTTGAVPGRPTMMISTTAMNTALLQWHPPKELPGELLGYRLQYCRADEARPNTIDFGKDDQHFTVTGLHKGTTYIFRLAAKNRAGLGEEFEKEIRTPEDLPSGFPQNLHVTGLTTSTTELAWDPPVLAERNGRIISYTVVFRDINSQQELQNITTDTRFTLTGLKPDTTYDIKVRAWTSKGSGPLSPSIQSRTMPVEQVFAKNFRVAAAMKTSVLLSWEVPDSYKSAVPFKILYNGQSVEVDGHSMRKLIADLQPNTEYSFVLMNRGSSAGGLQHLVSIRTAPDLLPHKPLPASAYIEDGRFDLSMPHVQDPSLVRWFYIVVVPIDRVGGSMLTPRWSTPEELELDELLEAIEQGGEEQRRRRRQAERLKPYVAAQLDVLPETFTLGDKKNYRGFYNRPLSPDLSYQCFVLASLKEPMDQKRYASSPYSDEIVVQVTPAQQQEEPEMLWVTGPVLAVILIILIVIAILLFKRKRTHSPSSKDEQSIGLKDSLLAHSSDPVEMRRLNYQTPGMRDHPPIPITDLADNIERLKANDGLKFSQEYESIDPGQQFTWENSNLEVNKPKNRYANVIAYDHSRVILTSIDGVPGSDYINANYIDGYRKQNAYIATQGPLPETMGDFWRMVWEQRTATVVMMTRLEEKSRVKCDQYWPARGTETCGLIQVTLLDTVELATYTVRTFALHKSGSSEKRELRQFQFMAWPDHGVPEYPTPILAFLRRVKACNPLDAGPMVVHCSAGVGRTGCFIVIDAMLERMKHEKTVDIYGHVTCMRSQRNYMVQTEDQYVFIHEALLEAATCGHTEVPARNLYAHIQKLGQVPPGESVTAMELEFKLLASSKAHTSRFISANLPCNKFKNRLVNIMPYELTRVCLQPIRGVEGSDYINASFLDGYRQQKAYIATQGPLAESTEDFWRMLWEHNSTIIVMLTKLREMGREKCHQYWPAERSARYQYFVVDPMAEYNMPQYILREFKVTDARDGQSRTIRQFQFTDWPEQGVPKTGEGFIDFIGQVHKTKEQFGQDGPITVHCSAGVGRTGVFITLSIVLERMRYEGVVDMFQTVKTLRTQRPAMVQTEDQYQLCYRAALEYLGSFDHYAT

IC50 [1] | IC50 [2] | IC50 [3] | Compound | other results
961 nM | 3750 nM | 257 nM | CN(C)c1ccc(-c2nc(-c3ccc4oc5c(C(=O)O)cccc5c4c3)cs2)cc1 | –
2070 nM | 2070 nM | 121 nM | O=C(O)c1cccc2c1oc1ccc(-c3csc(-c4ccc(N5CCCCC5)cc4)n3)cc12 | –
348 nM | 2870 nM | 201 nM | O=C(O)c1cccc2c1oc1ccc(-c3csc(-c4ccc([N+](=O)[O-])cc4)n3)cc12 | –
136 nM | 410 nM | 38 nM | CCc1cc(C[C@H]2NC(=O)CN(CCCCOc3cccc(O)c3C(=O)OC)C2=O)ccc1N(C(=O)C(=O)O)c1ccccc1C(=O)O [OXALYLAMINOBENZOIC ACID] | Ki [1]: 65 nM; Ki [3]: 18 nM
983 nM | 1980 nM | 620 nM | O=C(O)/C=C/c1ccc(-c2nc(-c3ccc4oc5c(C(=O)O)cccc5c4c3)cs2)cc1 | –
730 nM | 1320 nM | 515 nM | Cc1ccc(-c2nc(-c3ccc4oc5c(C(=O)O)cccc5c4c3)cs2)cc1 | –
1660 nM | 2990 nM | 82 nM | O=C(O)c1cccc2c1oc1ccc(-c3csc(-c4ccc(N5CCCC5)cc4)n3)cc12 | Activity (Mus musculus [4]): 138 mg/dL; inhibition (Mus musculus [5]): Active; Activity (Mus musculus [6]): 124 mg/dL; Activity (Mus musculus [7]): 93 mg/dL; inhibition (Mus musculus [8]): inactive; Activity (Mus musculus [9]): 93 mg/dL; inhibition (Mus musculus [10]): Active
1430 nM | 2140 nM | 187 nM | CC1CN(c2ccc(-c3nc(-c4ccc5oc6c(C(=O)O)cccc6c5c4)cs3)cc2)CC(C)O1 (stereo unspecified) | –
794 nM | 2070 nM | 551 nM | O=C(O)/C=C/c1cccc(-c2nc(-c3ccc4oc5c(C(=O)O)cccc5c4c3)cs2)c1 | –
693 nM | – | 185 nM | Nc1ccc(-c2nc(-c3ccc4oc5c(C(=O)O)cccc5c4c3)cs2)cc1 | –
1870 nM | – | 395 nM | O=C(O)c1cccc2c1oc1ccc(-c3csc(-c4ccc(I)cc4)n3)cc12 | –
– | – | – | CN(CCOc1ccc(CC2SC(=O)NC2=O)cc1)c1ccccn1.O=C(O)/C=C\C(=O)O (stereo unspecified) [ROSIGLITAZONE MALEATE] | inhibition (Mus musculus [11]): inactive; inhibition (Mus musculus [12]): Active; Activity (Mus musculus [13]): 90 mg/dL
– | – | 3200 nM | Cc1nc(-c2ccc(Cl)cc2)sc1OCCc1cc(C(O)(C(=O)O)C(F)(F)F)ccc1OCc1ccccc1 (stereo unspecified) | –
3140 nM | 3570 nM | 177 nM | O=C(O)c1cccc2c1oc1ccc(-c3csc(-c4cc(Br)c(C(=O)[C@H](Cc5ccccc5)C(=O)O)c(Br)c4)n3)cc12 | –
1620 nM | 2100 nM | 425 nM | O=C(O)c1cccc2c1oc1ccc(-c3csc(-c4cccc(I)c4)n3)cc12 | –
1630 nM | 2940 nM | 280 nM | O=C(O)c1cccc2c1oc1ccc(-c3csc(-c4ccc(N5CCOCC5)cc4)n3)cc12 | –
2100 nM | 3250 nM | 388 nM | O=C(O)c1ccc(-c2nc(-c3ccc4oc5c(C(=O)O)cccc5c4c3)cs2)cc1 | –
